≈ marks a conversion by molar mass, not a printed value. Calls of active or inactive are those of the source. The calls are words filed in the database; no cut-off is given here.
Columns and labels:
[1] = system: Mycobacterium tuberculosis; assay: Antimycobacterial activity against drug-resistant Mycobacterium tuberculosis isolate MDR2 assessed as inhibition of mycobacterial growth incubated for 9 days; type: functional
How it was run: (§1)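 MIC by HT-SPOTi on Middlebrook 7H10 agar with 0.05% (v/v) glycerol and 10% (v/v) OADC in 96-well format. Compounds dissolved at 50 mg/mL (stock), two-fold serial dilutions, final 500-0.5 µg/mL. Each well spotted with 2 µL early-to-midlog culture (2x10^3 CFU), incubated at 37 °C until distinct spots in control wells. DMSO-only and isoniazid controls; triplicate.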

[2] = system: Mycobacterium tuberculosis; assay: Antimycobacterial activity against drug-resistant Mycobacterium tuberculosis isolate MDR1 assessed as inhibition of mycobacterial growth incubated for 9 days; type: functional; how it was run: as §1
[3] = system: Mycobacterium tuberculosis variant bovis BCG; assay: Antimycobacterial activity against Mycobacterium bovis BCG Pasteur ATCC 35734 assessed as inhibition of mycobacterial growth incubated for 24 hrs by MABA method; type: functional; details: Pasteur ATCC 35734, 24 h
[4] = system: Mycobacterium tuberculosis; assay: Antimycobacterial activity against drug-resistant Mycobacterium tuberculosis isolate MDR2 assessed as inhibition of mycobacterial growth at 500 ug/ml incubated for 9 days; type: functional, organism-based; how it was run: as §1
[5] = system: Mycobacterium tuberculosis; assay: Antimycobacterial activity against drug-resistant Mycobacterium tuberculosis isolate MDR1 assessed as inhibition of mycobacterial growth at 500 ug/ml incubated for 9 days; type: functional, organism-based; how it was run: as §1

Molecule Cc1cc(CNC2C3CC4CC(C3)CC2C4)c(C)n1-c1ccc(Cl)cc1 (stereo not given) has an MIC ([1]; isolate MDR2, 216 h) of 125 µg/mL (≈ 339 µM), an MIC ([2]; isolate MDR1, 216 h) of 3.9 µg/mL (≈ 10.6 µM) and an MIC [3] of 2 µg/mL (≈ 5.42 µM).

For Cc1cc(CNCCc2ccccc2)c(C)n1-c1ccc(Cl)cc1, the MIC ([1]; isolate MDR2, 216 h) was 7.8 µg/mL (≈ 23 µM), the MIC ([2]; isolate MDR1, 216 h) was 1.9 µg/mL (≈ 5.61 µM) and the MIC [3] was 16 µg/mL (≈ 47.2 µM).

Cc1c(CNCc2ccccc2)cc(-c2ccc(Cl)cc2)n1-c1ccc(Cl)cc1 gave an MIC [3] of 8 µg/mL (≈ 19 µM).

CC(C)=CCC/C(C)=C/CNCCNC1C2CC3CC(C2)CC1C3 (stereo not given) [SQ109] gave an MIC [3] of 2 µg/mL (≈ 6.05 µM).

In the case of Cc1c(CN2CCN(C3CC4CCC3C4)CC2)cc(-c2ccc(Cl)cc2)n1-c1ccc(Cl)cc1 (mixture of isomers), the MIC [3] was 64 µg/mL.

For Cc1cc(CNOCc2ccccc2)c(C)n1-c1ccc(F)cc1, the MIC ([1]; isolate MDR2, 216 h) was over 125 µg/mL, the MIC ([2]; isolate MDR1, 216 h) was 62 µg/mL (≈ 191 µM) and the MIC [3] was over 64 µg/mL.

Work on Cc1c(CN2CCN(C)CC2)cc(-c2ccc(Cl)cc2)n1-c1ccc(Cl)cc1 yielded an MIC ([1]; isolate MDR2, 216 h) of 16 µg/mL (≈ 38.6 µM), an MIC ([2]; isolate MDR1, 216 h) of 3.9 µg/mL (≈ 9.41 µM) and an MIC [3] of 0.78 µg/mL (≈ 1.88 µM).

For Cc1cc(CN2CCN(C3C4CC5CC(C4)CC3C5)CC2)c(C)n1-c1ccccc1F (stereo not given), the MIC ([1]; isolate MDR2, 216 h) was 16 µg/mL (≈ 38 µM), the MIC ([2]; isolate MDR1, 216 h) was 7.8 µg/mL (≈ 18.5 µM) and the MIC [3] was 1.3 µg/mL (≈ 3.08 µM).

Cc1cc(/C=N\OCc2ccccc2)c(C)n1-c1ccc(Cl)cc1 gave an MIC ([1]; isolate MDR2, 216 h) of over 125 µg/mL, an MIC ([2]; isolate MDR1, 216 h) of over 125 µg/mL and an MIC [3] of over 64 µg/mL.

Cc1cc(CNCc2ccccc2)c(C)n1-c1ccc(Cl)cc1 showed an MIC ([1]; isolate MDR2, 216 h) of 3.9 µg/mL (≈ 12 µM), an MIC ([2]; isolate MDR1, 216 h) of 1 µg/mL (≈ 3.08 µM) and an MIC [3] of 0.5 µg/mL (≈ 1.54 µM).

With Cc1cc(CNCc2ccccc2)c(C)n1-c1ccc(F)cc1 the MIC ([1]; isolate MDR2, 216 h) was 62 µg/mL (≈ 201 µM), the MIC ([2]; isolate MDR1, 216 h) was 7.8 µg/mL (≈ 25.3 µM) and the MIC [3] was 13 µg/mL (≈ 42.2 µM).

Cc1ccc(CNCc2cc(C)n(-c3ccc(Cl)cc3)c2C)cc1 showed an MIC ([1]; isolate MDR2, 216 h) of 7.8 µg/mL (≈ 23 µM), an MIC ([2]; isolate MDR1, 216 h) of 3.9 µg/mL (≈ 11.5 µM) and an MIC [3] of 4 µg/mL (≈ 11.8 µM).

Molecule Cc1cc(CN2CCN(C3C4CC5CC(C4)CC3C5)CC2)c(C)n1-c1ccc(C(C)C)cc1 (stereo not given) has an MIC ([1]; isolate MDR2, 216 h) of 125 µg/mL (≈ 280 µM), an MIC ([2]; isolate MDR1, 216 h) of 62 µg/mL (≈ 139 µM) and an MIC [3] of 4 µg/mL (≈ 8.97 µM).

Work on Cc1c(CN2CCN(C34CC5CC(CC(C5)C3)C4)CC2)cc(-c2ccc(Cl)cc2)n1-c1ccc(Cl)cc1 yielded an MIC ([1]; isolate MDR2, 216 h) of 62 µg/mL (≈ 116 µM), an MIC ([2]; isolate MDR1, 216 h) of 16 µg/mL (≈ 29.9 µM) and an MIC [3] of 2 µg/mL (≈ 3.74 µM).

Cc1c(CN2CCN(c3ccccc3)CC2)c(CN2CCN(c3ccccc3)CC2)c(C)n1-c1ccc(Cl)cc1 gave an MIC ([1]; isolate MDR2, 216 h) of over 125 µg/mL, an MIC ([2]; isolate MDR1, 216 h) of 62 µg/mL (≈ 112 µM) and an MIC [3] of over 64 µg/mL.

Cc1cc(CN2CCN(C3CCCCC3)CC2)c(C)n1-c1ccc(Cl)cc1 showed an MIC ([1]; isolate MDR2, 216 h) of 62 µg/mL (≈ 161 µM), an MIC ([2]; isolate MDR1, 216 h) of 7.8 µg/mL (≈ 20.2 µM) and an MIC [3] of 21 µg/mL (≈ 54.4 µM).

Molecule Cc1cccc(-n2c(C)cc(CN3CCN(C4C5CC6CC(C5)CC4C6)CC3)c2C)c1 (stereo not given) has an MIC ([1]; isolate MDR2, 216 h) of 125 µg/mL (≈ 299 µM), an MIC ([2]; isolate MDR1, 216 h) of 31 µg/mL (≈ 74.2 µM) and an MIC [3] of 62 µg/mL (≈ 148 µM).

Work on Cc1cc(CN2CCN(C3C4CC5CC(C4)CC3C5)CC2)c(C)n1-c1ccc(Cl)cc1 (stereo not given) yielded an MIC ([1]; isolate MDR2, 216 h) of 16 µg/mL (≈ 36.5 µM), an MIC ([2]; isolate MDR1, 216 h) of 7.8 µg/mL (≈ 17.8 µM) and an MIC [3] of 3.3 µg/mL (≈ 7.53 µM).

Work on Cc1cc(CNCc2ccc(Cl)cc2)c(C)n1-c1ccc(Cl)cc1 yielded an MIC ([1]; isolate MDR2, 216 h) of over 125 µg/mL, an MIC ([2]; isolate MDR1, 216 h) of 31 µg/mL (≈ 86.3 µM) and an MIC [3] of 8 µg/mL (≈ 22.3 µM).

In the case of Cc1cc(CNC2CCCCC2)c(C)n1-c1ccc(Cl)cc1, the MIC ([1]; isolate MDR2, 216 h) was 16 µg/mL (≈ 50.5 µM), the MIC ([2]; isolate MDR1, 216 h) was 0.5 µg/mL (≈ 1.58 µM) and the MIC [3] was 0.4 µg/mL (≈ 1.26 µM).

For Cc1c(CN2CCN(c3ccccc3)CC2)cc(-c2ccc(Cl)cc2)n1-c1ccc(Cl)cc1, the MIC ([1]; isolate MDR2, 216 h) was over 125 µg/mL, the MIC ([2]; isolate MDR1, 216 h) was 3.9 µg/mL (≈ 8.19 µM) and the MIC [3] was 2 µg/mL (≈ 4.2 µM).

Cc1cc(CN2CCN(c3ccccc3)CC2)c(C)n1-c1ccc(Cl)cc1 gave an MIC ([1]; isolate MDR2, 216 h) of over 125 µg/mL, an MIC ([2]; isolate MDR1, 216 h) of 31 µg/mL (≈ 81.6 µM) and an MIC [3] of 32 µg/mL (≈ 84.2 µM).

Cc1cc(CNOCc2ccccc2)c(C)n1-c1ccc(Cl)cc1 was tested, and the “growth inhibition (GI)” value [4] was “inactive”, the MIC [1] was “inactive” and the MIC ([2]; isolate MDR1, 216 h) was 125 µg/mL (≈ 367 µM). The MIC [3] was over 64 µg/mL.

Cc1cc(CN2CCN(C3C[C@@H]4CC[C@H]3C4)CC2)c(C)n1-c1ccc(Cl)cc1 (mixture of isomers) showed an MIC ([1]; isolate MDR2, 216 h) of 31 µg/mL, an MIC ([2]; isolate MDR1, 216 h) of 3.9 µg/mL and an MIC [3] of 32 µg/mL.

Cc1c(CNC2CCCCC2)cc(-c2ccc(Cl)cc2)n1-c1ccc(Cl)cc1 gave an MIC [3] of 4 µg/mL (≈ 9.68 µM).

Cc1cc(CN2CCN(C34CC5CC(CC(C5)C3)C4)CC2)c(C)n1-c1ccc(Cl)cc1 was tested, and the MIC ([1]; isolate MDR2, 216 h) was 125 µg/mL (≈ 285 µM), the MIC ([2]; isolate MDR1, 216 h) was 125 µg/mL (≈ 285 µM) and the MIC [3] was 16 µg/mL (≈ 36.5 µM).

For NNC(=O)c1ccncc1 [ISONIAZID], the MIC ([1]; isolate MDR2, 216 h) was 25 µg/mL (≈ 182 µM) and the MIC ([2]; isolate MDR1, 216 h) was 10 µg/mL (≈ 72.9 µM).

With Cc1c(CN2CCN(C3C4CC5CC(C4)CC3C5)CC2)cc(-c2ccc(Cl)cc2)n1-c1ccc(Cl)cc1 (stereo not given) the MIC ([1]; isolate MDR2, 216 h) was 125 µg/mL (≈ 234 µM), the MIC ([2]; isolate MDR1, 216 h) was 125 µg/mL (≈ 234 µM) and the MIC [3] was 64 µg/mL (≈ 120 µM).

In the case of Cc1cc(CNCc2ccc(F)cc2)c(C)n1-c1ccc(Cl)cc1, the MIC ([1]; isolate MDR2, 216 h) was 16 µg/mL (≈ 46.7 µM), the “growth inhibition (GI)” value [5] was “inactive” and the MIC [2] was “inactive”. It also gave an MIC [3] of 0.5 µg/mL (≈ 1.46 µM).

Reference: ChEMBL document CHEMBL3797154, “Design and Synthesis of 1-((1,5-Bis(4-chlorophenyl)-2-methyl-1H-pyrrol-3-yl)methyl)-4-methylpiperazine (BM212) and N-Adamantan-2-yl-N'-((E)-3,7-dimethylocta-2,6-dienyl)ethane-1,2-diamine (SQ109) Pyrrole Hybrid Derivatives: Discovery of Potent Antitubercular Agents Effective against …” (J Med Chem, 2016)
